The record followed here is ChEMBL document CHEMBL2069218, “Water-soluble pyrazolo[4,3-e][1,2,4]triazolo[1,5-c]pyrimidines as human A₃ adenosine receptor antagonists” (J Med Chem, 2012).

Data set [1] has as its target T1, Adenosine receptor A3 (Homo sapiens, UniProt P0DMS8).
T1 sequence (P0DMS8 whole entry): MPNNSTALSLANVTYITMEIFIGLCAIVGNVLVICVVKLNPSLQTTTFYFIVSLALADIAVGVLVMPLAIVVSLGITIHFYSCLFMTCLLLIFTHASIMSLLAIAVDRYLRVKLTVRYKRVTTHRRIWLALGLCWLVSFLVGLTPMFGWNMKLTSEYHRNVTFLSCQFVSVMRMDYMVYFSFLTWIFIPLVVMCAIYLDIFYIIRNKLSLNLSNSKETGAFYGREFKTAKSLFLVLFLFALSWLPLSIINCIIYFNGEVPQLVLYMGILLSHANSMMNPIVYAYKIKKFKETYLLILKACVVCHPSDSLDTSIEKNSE
Description: Antagonist activity at human adenosine A3 receptor expressed in CHO cells assessed as forskolin/C1-IB-MECA-induced inhibition of cAMP production. It is filed as functional, cell-based. Put shortly:
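Intact CHO cells (1 × 10⁶/assay) expressing human A3, in buffer pH 7.4 with 2 IU/mL adenosine deaminase and Ro 20-1724. Preincubated 10 min at 37 °C. Forskolin 1 μM with Cl-IB-MECA 100 nM. Stopped with cold 6% TCA, cAMP measured by [³H]cAMP competition protein binding. IC50 by sigmoid nonlinear regression.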
In general terms: Cyclic AMP is a second messenger, typically raised through Gs and lowered through Gi signalling.

For a further data set, the target named is T2, Adenosine receptor A2b (Homo sapiens, UniProt P29275).
T2 sequence (P29275 whole entry): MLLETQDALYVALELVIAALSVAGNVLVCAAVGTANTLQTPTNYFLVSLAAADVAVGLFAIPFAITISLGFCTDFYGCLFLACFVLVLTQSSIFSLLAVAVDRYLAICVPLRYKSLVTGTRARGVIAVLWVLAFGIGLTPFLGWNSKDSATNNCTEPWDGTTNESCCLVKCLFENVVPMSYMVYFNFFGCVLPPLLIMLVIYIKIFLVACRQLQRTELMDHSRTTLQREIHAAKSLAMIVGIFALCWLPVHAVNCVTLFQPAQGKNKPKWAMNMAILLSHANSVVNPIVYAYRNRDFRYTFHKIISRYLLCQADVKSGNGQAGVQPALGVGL
The experiment in a line: Antagonist activity at human adenosine A2B receptor expressed in CHO cells assessed as inhibition of NECA-induced cAMP production. It is filed as functional, cell-based. Put shortly:
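Intact CHO cells (1 × 10⁶/assay) expressing human A2B, in buffer pH 7.4 with 2 IU/mL adenosine deaminase and Ro 20-1724. Preincubated 10 min at 37 °C. NECA 100 nM stimulus. Stopped with cold 6% TCA, ether-extracted, cAMP measured by competition protein binding with [³H]cAMP. IC50 from sigmoid nonlinear regression.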

The target in data set [2] is T1, Adenosine receptor A3. Description: Displacement of [3H]MRE-3008-F20 from human adenosine A3 receptor expressed in CHO cells after 120 mins by scintillation counter. The format is cell-based. On the technique in general: In a radioligand displacement assay an active substance lowers the binding of a labelled ligand.
The target in data set [3] is Adenosine receptors; A1 & A3 (Homo sapiens) (UniProt P30542+P0DMS8). Description: Selectivity ratio of Ki for human adenosine A1 receptor to Ki for human adenosine A3 receptor.
The next data set deals with T3, Adenosine receptor A1 (Homo sapiens, UniProt P30542).
T3 sequence (P30542 whole entry): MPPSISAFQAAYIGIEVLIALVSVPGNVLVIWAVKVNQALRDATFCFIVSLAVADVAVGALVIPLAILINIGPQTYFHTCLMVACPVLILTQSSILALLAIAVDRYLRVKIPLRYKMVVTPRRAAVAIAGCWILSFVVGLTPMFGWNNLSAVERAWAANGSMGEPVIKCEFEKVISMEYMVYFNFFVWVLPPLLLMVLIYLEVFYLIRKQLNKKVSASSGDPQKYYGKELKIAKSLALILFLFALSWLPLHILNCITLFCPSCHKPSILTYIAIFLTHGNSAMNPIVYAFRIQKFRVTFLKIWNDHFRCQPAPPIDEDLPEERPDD
Description: Displacement of [3H]DPCPX from human adenosine A1 receptor expressed in CHO cells after 120 mins by scintillation counter. It is filed as cell-based. Put shortly:
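Membranes from CHO cells expressing human A1 (50 μg protein), in 50 mM Tris-HCl pH 7.4, pretreated with adenosine deaminase 2 IU/mL. [³H]DPCPX 1 nM, 6–8 test concentrations, 120 min at 25 °C. Nonspecific binding with 1 μM DPCPX. GF/B filtration. Ki by Cheng–Prusoff.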

The target in the next data set is Adenosine receptor A2a (Homo sapiens, UniProt P29274). The experiment in a line: Displacement of [3H]ZM241385 from human adenosine A2A receptor expressed in CHO cells after 60 mins by scintillation counter. The format is cell-based. Put shortly:
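Membranes from CHO cells expressing human A2A (50 μg protein), in 50 mM Tris-HCl, 10 mM MgCl2, pH 7.4, adenosine deaminase pretreated. [³H]ZM241385 2 nM, 6–8 concentrations, 60 min at 4 °C. Nonspecific binding with 1 μM ZM241385. Filtration, scintillation counting. Ki by Cheng–Prusoff. 3–4 experiments in duplicate.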

Data set [4] can be described thus: Solubility of the compound in water at pH 7.4. The format is physicochemical. Put shortly: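 Hydrochloride salts, solubility measured in phosphate-buffered saline at pH 7.4.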

Adenosine receptor A2a, sequence (P29274 whole entry): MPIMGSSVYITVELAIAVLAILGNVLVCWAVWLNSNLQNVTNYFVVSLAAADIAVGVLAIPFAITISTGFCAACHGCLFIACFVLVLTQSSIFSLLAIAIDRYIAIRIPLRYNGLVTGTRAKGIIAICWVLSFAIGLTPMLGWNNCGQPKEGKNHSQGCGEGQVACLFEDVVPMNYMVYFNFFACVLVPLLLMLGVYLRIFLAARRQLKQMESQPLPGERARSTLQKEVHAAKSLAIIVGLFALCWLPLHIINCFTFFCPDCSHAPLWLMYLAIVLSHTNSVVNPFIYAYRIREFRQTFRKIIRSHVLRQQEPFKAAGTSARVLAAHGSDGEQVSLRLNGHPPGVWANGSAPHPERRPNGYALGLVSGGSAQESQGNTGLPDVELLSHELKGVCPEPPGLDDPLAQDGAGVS

Broadly, the IC50 is the concentration that gives 50% inhibition. What is called Ki is the equilibrium dissociation constant of an inhibitor or competing ligand from its target. A higher Ki goes with a looser hold on the target. Turning to `Cn1cc2c(nc(NC(=O)NC3CCN(C(=O)NCCCc4ccccc4)CC3)n3nc(-c4ccco4)nc23)n1`, the half-maximal inhibitory concentration (IC50) at Adenosine receptor A3 [1] turned out to be 46 nM; on Adenosine receptor A2b, 1540 nM. For the same molecule, the figures for the Ki on Adenosine receptor A3 [2], at Adenosine receptor A1 and on Adenosine receptor A2a were 14.5 nM, 112 nM and 1640 nM, respectively. The Ratio Ki in data set [3] amounted to 7.7.

The term solubility denotes the concentration that dissolves in the medium under given conditions. A high value points to a readily soluble substance. In the case of `CN1CCC(NC(=O)Nc2nc3nn(C)cc3c3nc(-c4ccco4)nn23)CC1.Cl`, the solubility in data set [4] worked out at 15000 µg/mL.

For the molecule `Cc1ccc(CN2CCC(NC(=O)Nc3nc4nn(C)cc4c4nc(-c5ccco5)nn34)CC2)cc1`, the IC50 was 50 nM at Adenosine receptor A3 [1] and above 5000 nM at Adenosine receptor A2b. The Ki was 13.8 nM at Adenosine receptor A3 [2], 1480 nM on Adenosine receptor A1 and above 5000 nM on Adenosine receptor A2a. Moreover, the Ratio Ki in data set [3] was 107.

Take `Cl.Cn1cc2c(nc(NC(=O)Nc3ccncc3)n3nc(-c4ccco4)nc23)n1`: the solubility in data set [4] was below 100 µg/mL.

On to `Cn1cc2c(nc(NC(=O)NC3CCN(Cc4ccc(C#N)cc4)CC3)n3nc(-c4ccco4)nc23)n1`, for which the half-maximal inhibitory concentration (IC50) at Adenosine receptor A3 [1] was 40 nM; at Adenosine receptor A2b, above 5000 nM. In addition, the values for the Ki at Adenosine receptor A3 [2], at Adenosine receptor A1 and at Adenosine receptor A2a were 11.8 nM, 166 nM and 2220 nM, respectively. In data set [3], the Ratio Ki amounted to 14.

On to `Cl.Cn1cc2c(nc(NC(=O)NC3CCN(Cc4ccc(F)cc4)CC3)n3nc(-c4ccco4)nc23)n1`, for which the solubility in data set [4] stood at 8000 µg/mL.

`C#CCN1CCC(NC(=O)Nc2nc3nn(C)cc3c3nc(-c4ccco4)nn23)CC1.Cl` registered a solubility in data set [4] of 8000 µg/mL.

As to `COc1ccc(CN2CCC(NC(=O)Nc3nc4nn(C)cc4c4nc(-c5ccco5)nn34)CC2)cc1`, the half-maximal inhibitory concentration (IC50) was 45 nM at Adenosine receptor A3 [1] and above 5000 nM on Adenosine receptor A2b. For the same molecule, the figures for the Ki on Adenosine receptor A3 [2], on Adenosine receptor A1 and on Adenosine receptor A2a were 13.3 nM, 1160 nM and above 5000 nM, respectively. The Ratio Ki in data set [3] is 87.

Regarding `Cl.Cn1cc2c(nc(NC(=O)NC3CCN(CC4CCCCC4)CC3)n3nc(-c4ccco4)nc23)n1`, the figures for the IC50 on Adenosine receptor A3 [1] and at Adenosine receptor A2b were 30 nM and above 5000 nM, respectively. Besides, the Ki on Adenosine receptor A3 [2] was 9.7 nM; at Adenosine receptor A1 it was 3410 nM; on Adenosine receptor A2a, above 5000 nM. The Ratio Ki in data set [3] amounted to 351. The solubility in data set [4] is 8000 µg/mL.
